Results on 26 compounds are retold here after ChEMBL document CHEMBL1150282, “Synthesis and biological evaluation of pyridazinone analogues as potential cardiac positron emission tomography tracers” (J Med Chem, 2008).

Some results are limits rather than exact numbers.

By IC50 is commonly meant the concentration at which inhibition is half-maximal.

The nature of data set [1]: Inhibition of mitochondrial complex 1 in bovine heart mitochondria assessed as effect on rate of NADH oxidation. On the set-up: species or system Bos taurus. Put shortly:
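Bovine heart submitochondrial particles (45 µg/mL final) in 50 mM K₂HPO₄ pH 7.4 with 0.4 µM antimycin A and 2 mM KCN. Inhibitor at varying concentrations preincubated 4 min, then 100 µM decyl ubiquinone and 50 µM NADH added. NADH oxidation followed at 340 nm, 37 °C, 120 s; IC50 is concentration giving 50% inhibition.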

Data set [2] relates to Femur. Kind of data set: Biodistribution in Sprague-Dawley rat femur at 15 uCi, iv after 120 mins. It is filed as ADME, organism-based. Conditions: in vivo, 2 h. The procedure, abridged:
(§1)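 Male Sprague–Dawley rats (300–400 g) anesthetized with sodium pentobarbital 50 mg/kg ip; left femoral vein cannulated; about 15 µCi radiotracer in 0.3 mL 10% ethanol saline given iv. Killed in CO₂ at 30 or 120 min (n = 3 per time point); tissues weighed and gamma-counted. Counts decay-corrected, net dose from syringe and catheter residues subtracted; expressed as %ID/g ± SD.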

The subject of data set [3] is Liver. Kind of data set: Biodistribution in Sprague-Dawley rat liver at 15 uCi, iv after 120 mins. Conditions: in vivo, 2 h. It is filed as ADME, organism-based. Put shortly: as §1
Data set [4] deals with Lung. The data set is described as follows: Biodistribution in Sprague-Dawley rat lung at 15 uCi, iv after 30 mins. It is filed as ADME, organism-based. Conditions: in vivo, 0.5 h. The procedure, abridged:
as §1

Data set [5] concerns Blood. The data set is described as follows: Biodistribution in Sprague-Dawley rat blood at 15 uCi, iv after 30 mins. It is filed as ADME, organism-based. Particulars: in vivo, 0.5 h. Put shortly:
as §1

Data set [6] in a line: Ratio of drug uptake in heart to lung of Sprague-Dawley rat at 15 uCi, iv after30 mins. Particulars: in vivo, 0.5 h. It is filed as ADME, organism-based. The procedure, abridged:
(§2)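 Same rat protocol: pentobarbital-anesthetized male SD rats (300–400 g), about 15 µCi iv in 10% ethanol saline via femoral vein, three animals per point, gamma counting of weighed tissues with decay correction. Ratios formed from heart %ID/g over blood, lung, liver or femur %ID/g at 30 min post injection.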

In data set [7] the test system is Heart. Kind of data set: Biodistribution in Sprague-Dawley rat heart at 15 uCi, iv after 30 mins. It is filed as ADME, organism-based. Conditions: in vivo, 0.5 h. Put shortly:
as §1

The test system of data set [8] is Heart. Kind of data set: Biodistribution in Sprague-Dawley rat heart at 15 uCi, iv after 120 mins. It is filed as ADME, organism-based. Particulars: in vivo, 2 h. Put shortly: as §1
Data set [9] has as its system Blood. Kind of data set: Biodistribution in Sprague-Dawley rat blood at 15 uCi, iv after 120 mins. It is filed as ADME, organism-based. Conditions: in vivo, 2 h. The procedure, abridged:
as §1

For data set [10], the system named is Femur. Kind of data set: Biodistribution in Sprague-Dawley rat femur at 15 uCi, iv after 30 mins. It is filed as ADME, organism-based. Conditions: in vivo, 0.5 h. The procedure, abridged:
as §1

For data set [11], the system named is Lung. Kind of data set: Biodistribution in Sprague-Dawley rat lung at 15 uCi, iv after 120 mins. It is filed as ADME, organism-based. Particulars: in vivo, 2 h. Put shortly: as §1
Data set [12] can be described thus: Ratio of drug uptake in heart to liver of Sprague-Dawley rat at 15 uCi, iv after30 mins. Particulars: in vivo, 0.5 h. It is filed as ADME, organism-based. Put shortly: as §2
Data set [13] in a line: Ratio of drug uptake in heart to femur of Sprague-Dawley rat at 15 uCi, iv after30 mins. It is filed as ADME, organism-based. Conditions: in vivo, 0.5 h. Put shortly:
as §2

Data set [14] deals with Liver. The data set is described as follows: Biodistribution in Sprague-Dawley rat liver at 15 uCi, iv after 30 mins. It is filed as ADME, organism-based. Particulars: in vivo, 0.5 h. Put shortly: as §1
A short description of data set [15]: Ratio of drug uptake in heart to blood of Sprague-Dawley rat at 15 uCi, iv after 30 mins. It is filed as ADME, organism-based. Conditions: heart and blood (heart-to-blood ratio), read-out: Activity. Put shortly: as §2

On to `Cc1c(SCc2ccc(CCCC[18F])cc2)oc2ccccc2c1=O`, for which, in data set [1], the IC50 amounted to 9 nM.
Still for that read-out and setting: the same measure for `Cc1c(SCc2ccc(C(C)(C)C)cc2)oc2ccccc2c1=O`: 52 nM; for `CC(C)(C)c1ccc(CSc2cnn(C(C)(C)C)c(=O)c2F)cc1`: 279 nM.
On the same count and under the same terms, the same measure for `[18F]CCCCc1ccc(CCOc2ncnc3ccccc23)cc1`: 11 nM; for `CC(C)(C)c1ccc(CNc2cnn(C(C)(C)C)c(=O)c2Cl)cc1`: 4000 nM; for `CC(C)(C)n1ncc(OCc2ccc3ccccc3c2)c(Cl)c1=O`: 60 nM.
For the compound `CC(C)(C)n1ncc(OCc2ccc(CCCCF)cc2)c(Cl)c1=O`, the Drug uptake was determined as 1.16 % ID/g with Femur [2]; 0.62 % ID/g with Liver [3]; 0.01 % ID/g in the data set on Lung [4]; 0.11 % ID/g with Blood [5]; 2.94 % ID/g in the data set on Heart [7]; 2.99 % ID/g in the data set on Heart [8]. Also, the Drug uptake was determined as 0.04 % ID/g in the data set with Blood [9], 0.43 % ID/g in the data set with Femur [10], 0.18 % ID/g in the data set with Lung [11] and 2.03 % ID/g with Liver [14]. Besides, the values for the Activity in data set [6], in data set [12] and in [13] were 14.93, 1.45 and 6.84, respectively. In addition, the half-maximal inhibitory concentration (IC50) in data set [1] turned out to be 15 nM. Besides, the Kp at 0.5 h in data set [15] stood at 60.7.
For `CC(F)CCc1ccc(COc2cnn(C(C)(C)C)c(=O)c2Cl)cc1` (stereo not drawn), the Drug uptake in the data set on Femur [2] was found to be 2.38 % ID/g; in the data set with Liver [3] it was 0.63 % ID/g; in the data set on Lung [4], 0.18 % ID/g; in the data set with Blood [5] it was 0.11 % ID/g; in the data set with Heart [7] it was 2.25 % ID/g; in the data set with Heart [8], 2.14 % ID/g. Besides, the Drug uptake was found to be 1.14 % ID/g in the data set with Femur [10], 0.14 % ID/g in the data set with Lung [11] and 1.27 % ID/g in the data set on Liver [14]. Besides, the Activity in [6] amounted to 12.49; in [12], 1.78; in [13] it was 1.98. Moreover, in data set [1], the IC50 was 10 nM. For the same compound, the Kp at 0.5 h in data set [15] was 20.8.
In the case of `CC(F)COc1ccc(COc2cnn(C(C)(C)C)c(=O)c2Cl)cc1` (stereo not drawn), the Drug uptake came out at 3.91 % ID/g in the data set on Femur [2]; 0.4 % ID/g with Liver [3]; 0.1 % ID/g with Lung [4]; 0.09 % ID/g with Blood [5]; 1.15 % ID/g with Heart [7]; 1.14 % ID/g with Heart [8]. The Drug uptake in the data set on Blood [9] was 0.04 % ID/g; in the data set on Femur [10] it was 2.91 % ID/g; in the data set with Lung [11], 0.06 % ID/g; with Liver [14], 0.44 % ID/g. The Activity in [6] came to 11.41; in [12] it was 2.62; in data set [13] it was 0.4. Besides, in data set [1], the concentration for half-maximal inhibition (IC50) stood at 8 nM. Further, the Kp at 0.5 h in [15] was 13.2.
Consider `CCCCCCCCCCSC1N=CN(C(C)(C)C)C(=O)C1Cl` (stereo not drawn), for which the half-maximal inhibitory concentration (IC50) in [1] is more than 4000 nM.
As for `[2H]C([2H])(Oc1cnn(C(C)(C)C)c(=O)c1Cl)c1ccc(COC([2H])([2H])C([2H])([2H])F)cc1`, the Drug uptake in the data set on Femur [2] was 0.78 % ID/g; in the data set on Liver [3] it was 0.44 % ID/g; with Lung [4], 0.15 % ID/g; with Blood [5], 0.08 % ID/g; with Heart [7], 1.09 % ID/g; in the data set on Heart [8], 1.6 % ID/g. Also, the Drug uptake amounted to 0.1 % ID/g in the data set with Blood [9], 0.23 % ID/g with Femur [10], 0.13 % ID/g in the data set on Lung [11] and 0.64 % ID/g with Liver [14]. Moreover, the Activity in data set [6] was determined as 7.33; in data set [12], 1.7; in [13] it was 4.6. Further, the concentration for half-maximal inhibition (IC50) in [1] was found to be 28 nM. For the same compound, the Kp at 0.5 h in data set [15] came out at 12.7.
Take `Cc1c(SCc2ccc(C(C)(C)C)cc2)cnn(C(C)(C)C)c1=O`: the IC50 in [1] stood at 21 nM.
With `CC(C)(C)c1ccc(CCOc2cnn(C(C)(C)C)c(=O)c2Cl)cc1`, the IC50 in [1] was determined as 711 nM.
For `CCCCc1ccc(COc2cnn(C(C)(C)C)c(=O)c2Cl)cc1`, the concentration for half-maximal inhibition (IC50) in data set [1] amounted to 17 nM.
In the case of `CCCCOc1ccc(COc2cnn(C(C)(C)C)c(=O)c2Cl)cc1`, the IC50 in data set [1] is 27 nM.
Consider `CC(C)(C)c1ccc(COc2cnn(C(C)(C)C)c(=O)c2Cl)cc1`, for which the half-inhibitory concentration (IC50) in data set [1] was found to be 64 nM.
As for `CC(C)(C)n1ncc(OCc2ccc(OCCCF)cc2)c(Cl)c1=O`, the Drug uptake in the data set on Femur [2] was found to be 0.76 % ID/g; with Liver [3], 0.55 % ID/g; in the data set on Lung [4], 0.24 % ID/g; in the data set with Blood [5], 0.15 % ID/g; in the data set with Heart [7], 1.31 % ID/g; in the data set on Heart [8] it was 0.86 % ID/g. Moreover, the Drug uptake in the data set on Blood [9] was 0.07 % ID/g; in the data set with Femur [10], 0.65 % ID/g; in the data set on Lung [11] it was 0.08 % ID/g; with Liver [14], 1.7 % ID/g. In addition, the Activity in [6] is 5.4; in data set [12], 0.77; in [13], 2. Besides, the half-inhibitory concentration (IC50) in [1] came out at 47 nM. In [15], the Kp at 0.5 h was 9.27.
For the compound `CC(C)(C)n1ncc(OCc2ccc3ncccc3c2)c(Cl)c1=O`, in data set [1], the half-maximal inhibitory concentration (IC50) stood at 221 nM.
Still for that read-out and setting: the same measure for `CC(C)(C)n1ncc(OCc2ccc(-c3ccccc3)cc2)c(Cl)c1=O`: 31 nM.
Consider `CCC(CF)Oc1ccc(COc2cnn(C(C)(C)C)c(=O)c2Cl)cc1` (stereo not drawn), for which the Drug uptake in the data set with Femur [2] came out at 3 % ID/g; with Liver [3] it was 0.39 % ID/g; in the data set on Lung [4], 0.79 % ID/g; in the data set with Blood [5], 0.18 % ID/g; with Heart [7], 1.05 % ID/g; with Heart [8], 1.24 % ID/g. Moreover, the Drug uptake turned out to be 0.06 % ID/g in the data set on Blood [9], 1.23 % ID/g in the data set with Femur [10], 0.22 % ID/g with Lung [11] and 0.98 % ID/g with Liver [14]. Also, the Activity turned out to be 1.37 in [6], 1.11 in [12] and 0.89 in data set [13]. Also, the IC50 in data set [1] was determined as 16 nM. Also, in data set [15], the Kp at 0.5 h was 6.05.
For `CC(C)(C)n1ncc(OCc2ccccc2)c(Cl)c1=O`, the 50% inhibitory concentration (IC50) in [1] came out at 850 nM.
Turning to `CC(C)(C)c1ccc(CSc2cnn(C(C)(C)C)c(=O)c2CF)cc1`, the concentration for half-maximal inhibition (IC50) in data set [1] stood at 250 nM.
Same read-out and setting: as for `CC(C)(C)c1ccc(CCOc2ncnc3ccccc23)cc1` [FENAZAQUIN], the figure is 90 nM.
`CC(C)(C)n1ncc(OCc2ccc(COCCF)cc2)c(Cl)c1=O` [FLURPIRIDAZ]: the Drug uptake amounted to 0.75 % ID/g in the data set on Femur [2]; 0.55 % ID/g in the data set with Liver [3]; 0.21 % ID/g in the data set with Lung [4]; 0.11 % ID/g in the data set with Blood [5]; 3.41 % ID/g in the data set on Heart [7]; 3.47 % ID/g in the data set with Heart [8]. The Drug uptake came out at 0.19 % ID/g with Blood [9], 0.45 % ID/g in the data set with Femur [10], 0.28 % ID/g with Lung [11] and 1.25 % ID/g with Liver [14]. The Activity came out at 16.05 in data set [6], 2.74 in data set [12] and 7.51 in data set [13]. In addition, in data set [1], the IC50 was found to be 11 nM. Besides, the Kp at 0.5 h in data set [15] came out at 30.
Regarding `CC(C)(C)c1ccc(CSc2cnn(C(C)(C)C)c(=O)c2Cl)cc1` [PYRIDABEN], the IC50 in data set [1] came to 8 nM.
Same read-out and setting: the same measure for `C=C(C)[C@H]1Cc2c(ccc3c2O[C@@H]2COc4cc(OC)c(OC)cc4[C@@H]2C3=O)O1` [ROTENONE]: 16 nM.
